The results in this text go back to ChEMBL document CHEMBL4513216, “Probing the Open Global Health Chemical Diversity Library for Multistage-Active Starting Points for Next-Generation Antimalarials” (ACS Infect Dis, 2020).

SMILES strings stand for the structures.

This series in a line: Toxicity liver stage against HepG2, at 10uM. It is filed as cell-based. Also noted: test concentration 10 uM, cell line HepG2-A16-CD81EGFP. As to conditions: human, HepG2-A16-CD81EGFP cells; read-out: INHIBITION
The procedure, abridged: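 Uninfected HepG2-A16-CD81EGFP cells, 3 × 10^3 per well, 1536-well, plated on prespotted compound at 10 μM final, parasite-free screening media added to match infected plates; puromycin 10 μM positive, DMSO 0.5% negative; run in parallel with 48 h PbLuc assay at 37 °C, 5% CO2; viability by CellTiter-Glo luminescence, normalized to controls.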
Take `COC1CCCN(Cc2nc(Cc3ccccc3F)no2)C1` (configuration not stated): the cytotoxicity at 10 µM is -4.23%.
Regarding `c1cncc(-c2c[nH]c([C@@H]3COCCN3Cc3ccncc3)n2)c1`, the cytotoxicity at 10 µM amounted to 3.25%.
For the compound `Cn1cncc1-c1nnc([C@H]2CCN(Cc3ccc(F)c(F)c3)C2)o1`, the cytotoxicity at 10 µM amounted to 3.04%.
Take `O=S(=O)(NC[C@H]1C[C@@H]2CCN1C[C@@H]2CN1CCOCC1)c1ccccc1`: the cytotoxicity at 10 µM came out at 1.82%.
In the case of `COC1CN(C(=O)CC2CCCC2)CCC(=O)N(C)c2ccccc21` (configuration not stated), the cytotoxicity at 10 µM was -32.8%.
Consider `COC(=O)CC(C1=Cc2ccccc2OC1)c1oc(C)cc(=O)c1O` (configuration not stated), for which the cytotoxicity at 10 µM was -8.51%.
Take `CCS(=O)(=O)c1nnc([C@@H](N)Cc2ccccc2)o1`: the cytotoxicity at 10 µM was 6.99%.
For the compound `CCCSc1nn(CCCN(C)C)c2nc3sc(C)c(CC)c3c(=O)n12`, the cytotoxicity at 10 µM was -3.63%.
With `COCCSc1ccc(-n2cccn2)nn1`, the cytotoxicity at 10 µM is -24.6%.
As for `O=c1ccc2c([nH]1)CCC(NCc1ccncc1)C2` (configuration not stated), the cytotoxicity at 10 µM is -6.22%.
As for `CC(C)COCC1CN(Cc2ccco2)Cc2ncn(C)c21` (configuration not stated), the cytotoxicity at 10 µM was determined as 4.24%.
Next, `O=C(c1cnccn1)N1CCN(Cc2cccnc2)c2ncccc2C1`: -1.52%; `CC(=O)N1[C@@H](C(=O)NCC2CC2)C[C@@H]2CN(Cc3ccco3)C[C@@H]21`: 4.22%; `CCCc1nc(N2CCCCC2)c2c(n1)c(C)nn2CC`: 7.46%.
As for `Cc1ncc(CNC(=O)Cc2cccs2)c(C2CCCN2C)n1` (configuration not stated), the cytotoxicity at 10 µM was -0.279%.
For `C[S+]([O-])c1cccc(NC(=O)N[C@H](CCO)c2ccccc2)c1` (some centres not stated), the cytotoxicity at 10 µM was -3.13%.
Regarding `CC(C)OC(=O)CC(NC(=O)CCn1cccn1)c1ccccc1` (configuration not stated), the cytotoxicity at 10 µM is -12.2%.
`CCCS(=O)(=O)N1CCN(CCCO)CC1`: the cytotoxicity at 10 µM came out at 5.96%.
To `Cc1cn2nc(N(C)C3CCCN(c4cccnn4)C3)sc2n1` (configuration not stated) belongs 4.29%; to `COc1cc(C)c(S(=O)(=O)CC(=O)N(C)C(C)C)cc1OC`, 4.02%.
Take `CC(C)c1nc(NC(=O)CCCn2cccc2)n(C)n1`: the cytotoxicity at 10 µM is -7.71%.
Regarding `COc1ccc(OCCN(C)S(=O)(=O)c2cnn(C)c2)cc1`, the cytotoxicity at 10 µM was -2.82%.
Consider `Cc1ccc(N(CC(=O)N2CCCCC2)C(=O)C2COCCO2)cc1` (configuration not stated), for which the cytotoxicity at 10 µM amounted to 13.6%.
For the compound `Cn1cccc1C(=O)NC(C)(C(N)=O)c1cccc(Cl)c1` (configuration not stated), the cytotoxicity at 10 µM stood at 4.07%.
Consider `CC(=O)N(C)C1CCN(C(=O)NCC(C)Cc2cccs2)CC1` (configuration not stated), for which the cytotoxicity at 10 µM is -1.99%.
As to `CCN1CCCC(CNC(=O)CCc2ccc(OC)c(F)c2)C1` (configuration not stated), the cytotoxicity at 10 µM was -3.42%.
Next, `Cc1ccccc1C(=O)NC1CCN(c2cnn(C)c2)C1=O` (configuration not stated): 4.19%.
To `c1csc(-c2nc(CN3CCCCC3Cn3cccn3)co2)c1` (configuration not stated) belongs 3.22%.
Consider `CNC(=O)NC(=O)CCSCc1cc(F)cc2cccnc12`, for which the cytotoxicity at 10 µM was -5.31%.
Turning to `Cc1cc(CN2CCN(Cc3cnc4c(c3)c(C)nn4C)CC2)on1`, the cytotoxicity at 10 µM is -12.6%.
Take `c1csc(-c2nnc(CSCCN3CCOCC3)o2)c1`: the cytotoxicity at 10 µM was -5.77%.
To `COCCCS(=O)(=O)N1CCN(C(=O)CO)CC1` belongs -0.995%; to `Nc1cc2c(nn1)CCN(C(=O)c1csc(-c3ccco3)n1)C2`, -2.79%; to `CC[C@@H](CO)Nc1nccc(-c2cnc3sc(C)cn3c2=O)n1`, -14%.
Turning to `CC(C)(CN1CCOCC1)CN1CCC(Cc2cccc(CO)c2)C1` (configuration not stated), the cytotoxicity at 10 µM is -7.73%.
Take `CCOC(=O)c1n[nH]cc1CN1CCOC(Cc2ccc(OC)cc2)C1` (configuration not stated): the cytotoxicity at 10 µM is -0.734%.
`CC(C)n1ccnc1C1CCN(c2nccc(C(F)(F)F)n2)CC1`: the cytotoxicity at 10 µM was found to be 2.52%.
For the compound `CCc1nc(C)c(C(=O)N2CCNCC2C(=O)Nc2ccc(C)nc2)o1` (configuration not stated), the cytotoxicity at 10 µM is -4%.
As for `O=C(CCn1cc(Cl)cn1)N1CCN(CCOc2ccccc2)CC1`, the cytotoxicity at 10 µM amounted to 4.92%.
Consider `COc1c(F)cccc1C(=O)NC(C)c1cnn(C)c1` (configuration not stated), for which the cytotoxicity at 10 µM is 24.5%.
Consider `c1cc(-c2nccn2CCc2nc3c(s2)CCC3)ccn1`, for which the cytotoxicity at 10 µM stood at 6.15%.
With `COc1cccc2c1OCCCN(Cc1c[nH]nc1C(=O)O)C2`, the cytotoxicity at 10 µM stood at 6.5%.
Next, `CN(CCc1ccccn1)C(=O)c1ccccc1F`: -10.5%; `NC(=O)c1cnc2n1CCN(C(=O)c1ccc(-c3cc[nH]n3)cc1)C2`: -2.79%; `Fc1cc(Cl)cnc1N1CCCC(c2nccn2CC2CC2)C1` (configuration not stated): 4.8%.
With `CC(C)c1nccn1CCCNC(=O)c1ccc(-c2ccncc2)nc1`, the cytotoxicity at 10 µM is -9.77%.
As to `CN1CCc2nc(N(C)C)nc(N3CCC(O)CC3)c2C1`, the cytotoxicity at 10 µM is -0.879%.
For `Cc1nccn1Cc1nnc(C2CCCN(c3cnccn3)C2)n1C` (configuration not stated), the cytotoxicity at 10 µM was found to be 2.73%.
With `CCn1nc(C)c(CCNC(=O)C2CCCN(C(=O)N(C)C)C2)c1C` (configuration not stated), the cytotoxicity at 10 µM was found to be 0.874%.
On to `CC(C)c1noc(CN2CCCN(Cc3cccs3)CC2)n1`, for which the cytotoxicity at 10 µM is -6.86%.
In the case of `NC(=O)C1CCN(C(=O)c2cccn2Cc2cccs2)C1` (configuration not stated), the cytotoxicity at 10 µM is -8.5%.
To `Cc1cc(C)c(CNC(=O)CCC2CCCO2)c(=O)[nH]1` (configuration not stated) belongs 5.1%; to `N#CC1(C(=O)N2CCCN(c3nccs3)CC2)CCCCC1`, -5.83%.
In the case of `Cc1nc(C2CCCN(C(=O)c3ccoc3)C2)no1` (configuration not stated), the cytotoxicity at 10 µM is -13.1%.
To `CC(=O)Nc1nc(CN2CCOC(Cn3cncn3)C2)cs1` (configuration not stated) belongs -27.5%.
For the compound `Cc1cccc(C(=O)N2CCC(C(=O)c3cc(F)ccc3F)CC2)n1`, the cytotoxicity at 10 µM was -0.448%.
On to `O=C(CCc1cccs1)N1CCCC(N2CCNC2=O)C1` (configuration not stated), for which the cytotoxicity at 10 µM was -6.7%.
On to `Cc1ncc(C(=O)NC2CCc3nccn3C2)c(C(C)C)n1` (configuration not stated), for which the cytotoxicity at 10 µM is -2.31%.
Next, `O=C(NCCC(=O)N1CCCc2ccccc21)c1ccc(F)cc1F`: -10.1%; `Cn1cc(C(=O)N2CCCC(n3cncn3)C2)ccc1=O` (configuration not stated): -5.03%.
For `O=C(CCNC(=O)C1CCCC1)NCc1ccccc1Cn1cncn1`, the cytotoxicity at 10 µM was -5.63%.
To `CCNc1cc2c(nn1)CCN(C(=O)Cc1c(C)noc1C)C2` belongs -8.89%.
On to `CC(C)C(C(=O)N1CCCN(Cc2nccn2C)CC1)N1CCCC1` (configuration not stated), for which the cytotoxicity at 10 µM was -13%.
Take `Cn1cc(NC(=O)N2CCC(c3ccccc3)CC2)ccc1=O`: the cytotoxicity at 10 µM is -9.42%.
With `Cc1ccc(NC2CCN(C(=O)c3cc[nH]n3)CC2)nn1`, the cytotoxicity at 10 µM was -15.2%.
Next, `CS(=O)(=O)NCCCN1CCCC1Cc1ccccc1` (configuration not stated): -11.7%; `CN(Cc1ccc(F)cc1)C(=O)CN1CCCC(Cn2cncn2)C1` (configuration not stated): -14.8%; `CNc1nc(C2CCCN2C(C)=O)nc2c1CN(CCO)CC2` (configuration not stated): 2.69%.
To `COCC1CN(C(=O)COc2ccccc2)Cc2cn(C)nc21` (configuration not stated) belongs 0.55%; to `Cc1ccc(CN2CCC3(CC2)COCCN3S(C)(=O)=O)o1`, 8.86%; to `CN(C)S(=O)(=O)N1C[C@@H]2COC[C@]2(COc2ccccn2)C1`, 0.705%.
For the compound `CC1=C(C#N)C(=O)NC(=O)/C1=C\c1c(C)[nH]n(-c2ccc(Cl)cc2)c1=O`, the cytotoxicity at 10 µM is -8.94%.
